Results pooled from the literature.
Protocols differ between the studies behind these lines.
Target: Serine/threonine-protein kinase D2 (PRKD2, Homo sapiens, UniProt Q9BZL6)
One construct used (Q9BZL6 1-878): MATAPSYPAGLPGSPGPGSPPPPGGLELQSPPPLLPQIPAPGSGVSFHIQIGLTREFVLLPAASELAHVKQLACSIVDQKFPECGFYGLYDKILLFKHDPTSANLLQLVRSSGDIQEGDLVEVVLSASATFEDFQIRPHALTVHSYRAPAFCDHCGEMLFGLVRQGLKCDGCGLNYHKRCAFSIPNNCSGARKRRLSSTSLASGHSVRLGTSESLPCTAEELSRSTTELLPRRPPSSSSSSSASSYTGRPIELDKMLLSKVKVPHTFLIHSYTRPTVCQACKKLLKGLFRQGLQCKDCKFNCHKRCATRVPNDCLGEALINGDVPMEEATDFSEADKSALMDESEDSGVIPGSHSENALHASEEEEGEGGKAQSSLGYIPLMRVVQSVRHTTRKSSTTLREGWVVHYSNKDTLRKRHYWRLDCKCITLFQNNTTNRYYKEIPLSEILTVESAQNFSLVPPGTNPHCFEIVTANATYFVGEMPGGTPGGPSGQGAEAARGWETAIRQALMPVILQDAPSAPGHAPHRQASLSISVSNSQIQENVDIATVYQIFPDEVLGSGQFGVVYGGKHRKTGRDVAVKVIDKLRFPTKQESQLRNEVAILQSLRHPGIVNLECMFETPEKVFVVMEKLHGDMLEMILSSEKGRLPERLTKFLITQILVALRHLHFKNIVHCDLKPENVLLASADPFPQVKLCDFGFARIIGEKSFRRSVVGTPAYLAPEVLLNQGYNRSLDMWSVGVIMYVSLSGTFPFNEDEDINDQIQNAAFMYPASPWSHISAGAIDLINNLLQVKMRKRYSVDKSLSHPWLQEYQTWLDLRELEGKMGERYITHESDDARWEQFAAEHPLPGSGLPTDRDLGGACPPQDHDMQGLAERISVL

| Compound | observed | technique | tested at | remaining binding |
| --- | --- | --- | --- | --- |
| O=C(NCCCN1CCOCC1)c1ccc(Nc2nccc(-c3cc4ccccc4s3)n2)cc1 | binding | competition with immobilised ligand | 1 µM | 36% |
| CN(C)c1nccc(-c2cnn3ncccc23)n1 | binding | – | 1 µM | 89% |
| O=C(c1ccc(Nc2nccc(-c3cc4ccccc4s3)n2)cc1)N1CCC(N2CCCC2)CC1 | binding | competition with immobilised ligand | 1 µM | 48% |
| Cc1cnn2ncc(-c3ccnc(N(C)C)n3)c2c1 | binding | – | 1 µM | 100% |
| CC(=O)N1CCC(c2ccc(C(=O)NC(=N)N)cc2C(F)(F)F)CC1 | cell-free assay | competition with immobilised ligand | 1 µM | 100% |
| F[C@@H]1CCN(c2nccc(-c3cnn4ncccc34)n2)C1 | binding | – | 1 µM | 100% |
| O=C(NCCCN1CCOCC1)c1ccc(Nc2ncc(Cl)c(-c3ccc(Cl)s3)n2)cc1 | binding | competition with immobilised ligand | 1 µM | 3.9% |
| C=CC(=O)N1CCC(C(=O)NCC(=O)N2CCN(c3nc(-c4cnc(N)nc4C(F)F)nc(N4CCOCC4)n3)CC2)CC1 | binding | competition with immobilised ligand | 1 µM | 100% |
| Cn1cc(Cl)c2c(Oc3c(F)cc(Nc4cc(Cl)nc(N)n4)cc3F)ccnc21 | cell-free assay | competition with immobilised ligand | 0.1 µM | 91% |
| COc1ncc2cc3ccccc3nc2c1C#N | cell-free assay | competition with immobilised ligand | 5 µM | 93% |
| Nc1ncc2c(n1)-c1c([nH]c3ccc(C#CC4CC4)cc13)CCCC2 | binding | competition with immobilised ligand | 1 µM | 87% |
| O=C(NC[C@@H]1[C@H]2CN(C(=O)OCc3cc(C(F)(F)F)cc(C(F)(F)F)c3)C[C@@H]12)c1ccc2[nH]nnc2c1 | cell-free assay | competition with immobilised ligand | 1 µM | 85% |
| C[C@@H](c1ccc(-n2cnc3c(N)ncnc32)cc1)N1CCc2nn(C)c(Cc3ccccc3)c2C1=O | binding | competition with immobilised ligand | 0.1 µM | 99% |
| COc1cnc(Nc2cccc(S(N)(=O)=O)c2)nc1N1CCN(c2ccccc2)CC1 | binding | competition with immobilised ligand | 1 µM | 98% |
| C[C@H]1CCN(c2nccc(-c3cnn4ncccc34)n2)C1 | binding | – | 1 µM | 82% |
| CNCc1ccccc1-c1csc([C@H](C)Nc2nc(C)nc3cc(OC)c(OC)cc23)c1 | cell-free assay | competition with immobilised ligand | 1 µM | 99% |
| CC1CCCN1c1nccc(-c2cnn3ncccc23)n1 (stereo not shown) | binding | – | 1 µM | 85% |
| CC1=C(C#N)[C@@H](c2ccc3[nH]nc(C)c3c2)C(C#N)=C(c2ccc(Cl)cc2)N1 | cell-free assay | competition with immobilised ligand | 1 µM | 100% |
| N[C@H]1CCN(c2nccc(-c3cnn4ncccc34)n2)C1 | binding | – | 1 µM | 74% |
| O=C(NCC1CCOCC1)c1n[nH]cc1NC(=O)c1c(F)cccc1F | binding | competition with immobilised ligand | 1 µM | 100% |
| CN(C)c1ncc(F)c(-c2cnn3ncccc23)n1 | binding | – | 1 µM | 87% |
| Cc1nc(N2CC[C@@H](O)C2)ncc1-c1cc(C(F)(F)F)cc2[nH]ncc12 | binding | competition with immobilised ligand | 1 µM | 79% |
